ChEMBL document CHEMBL3872208, “Synthesis and pharmacological characterization of novel N-(trans-4-(2-(4-(benzo[d]isothiazol-3-yl)piperazin-1-yl)ethyl)cyclohexyl)amides as potential multireceptor atypical antipsychotics” (Eur J Med Chem, 2016)
Active and inactive are the calls of the source. The rule behind the calls is not given here.

What was measured:
[1] = system: CHO; assay: Selectivity ratio of Ki for displacement of [3H]spiperone from recombinant human D2L receptor expressed in CHO cell membranes to Ki for displacement of [3H]methyl-spiperone from recombinant human D3 receptor expressed in CHO cell membranes
Outline: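 D2L binding: CHO membranes (16 µg protein) with 0.3 nM [3H]methyl-spiperone in 50 mM Tris-HCl pH 7.4, 120 mM NaCl, 10 mM MgCl2, 1 mM EDTA, with butaclamol for nonspecific binding. D3 binding: membranes (8 µg) with 0.3 nM [3H]methyl-spiperone in the same Tris buffer with 5 mM KCl, 5 mM MgCl2, 5 mM EDTA, with (+)butaclamol for nonspecific binding. Both run 60 min at 22 °C, then GF/B filtration. Ki by Cheng–Prusoff; ratio is D2 Ki/D3 Ki.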

[2] = target: D(2) dopamine receptor (Homo sapiens, UniProt P14416); assay: Displacement of [3H]spiperone from recombinant human D2L receptor expressed in CHO cell membranes after 60 mins by scintillation counting method
[3] = target: D(3) dopamine receptor (Homo sapiens, UniProt P35462); assay: Displacement of [3H]methyl-spiperone from recombinant human D3 receptor expressed in CHO cell membranes after 60 mins by scintillation counting method
[4] = target: T1, 5-hydroxytryptamine receptor 2A (Homo sapiens, UniProt P28223); assay: Displacement of [3H]ketanserin from recombinant human 5-HT2A receptor expressed in HEK293 cell membranes after 60 mins by scintillation counting method
[5] = target: T2, 5-hydroxytryptamine receptor 1A (Homo sapiens, UniProt P08908); assay: Displacement of [3H]8-OH-DPAT from recombinant human 5-HT1A receptor expressed in HEK293 cell membranes after 60 mins by scintillation counting method
T2 sequence (P08908 whole entry): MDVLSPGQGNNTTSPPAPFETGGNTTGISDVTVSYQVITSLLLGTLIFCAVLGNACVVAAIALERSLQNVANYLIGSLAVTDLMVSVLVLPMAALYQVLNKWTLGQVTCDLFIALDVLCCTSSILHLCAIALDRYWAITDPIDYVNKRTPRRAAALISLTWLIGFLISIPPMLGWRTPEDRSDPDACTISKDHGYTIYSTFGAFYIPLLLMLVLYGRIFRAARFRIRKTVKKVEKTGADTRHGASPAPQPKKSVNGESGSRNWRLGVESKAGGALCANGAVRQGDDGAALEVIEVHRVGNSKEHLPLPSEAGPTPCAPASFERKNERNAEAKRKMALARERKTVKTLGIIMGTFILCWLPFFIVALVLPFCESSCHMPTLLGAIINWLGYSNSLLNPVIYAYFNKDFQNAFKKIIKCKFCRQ

[6] = system: Rattus norvegicus; assay: Antipsychotic activity in Sprague-Dawley rat assessed as inhibition of conditioned avoidance behavior at 1.0 to 2.0 mg/kg, ip administered as single dose measured after 1 hr; type: functional, organism-based
Outline: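 Male SD rats (150–180 g, 6 per group) trained in automated shuttle-boxes; only rats exceeding 80% avoidance were used. Single i.p. dose of 1.0 or 2.0 mg/kg given 1 h before a 20-trial session. Read-out is percentage of avoidance (mean ± SEM, n = 6), compared with the vehicle group.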

[7] = system: Rattus norvegicus; assay: Toxicity in Sprague-Dawley rat assessed as cataleptogenic effect by measuring time spent in cataleptic position at 1 to 10 mg/kg, po measured after 0.5 to 2 hrs; type: organism-based; settings: in vivo
Outline: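 Male SD rats (180–250 g, n = 7) dosed orally at 1.0, 3.0 or 10.0 mg/kg. Forepaws placed on a bar 0.9 cm in diameter, 11 cm high, at 30, 60 and 120 min after dosing. Time held is expressed as a percentage of the 60 s maximum (mean ± SEM).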

[8] = target: T3, 5-hydroxytryptamine receptor 1A (Homo sapiens) (UniProt P08908); settings: CHO-K1, 10 uM
T3 sequence (whole entry): T2 sequence (P08908 whole entry)

[9] = target: T1, 5-hydroxytryptamine receptor 2A; settings: CHO-K1, 10 uM

Chain of D(3) dopamine receptor (P35462 whole entry): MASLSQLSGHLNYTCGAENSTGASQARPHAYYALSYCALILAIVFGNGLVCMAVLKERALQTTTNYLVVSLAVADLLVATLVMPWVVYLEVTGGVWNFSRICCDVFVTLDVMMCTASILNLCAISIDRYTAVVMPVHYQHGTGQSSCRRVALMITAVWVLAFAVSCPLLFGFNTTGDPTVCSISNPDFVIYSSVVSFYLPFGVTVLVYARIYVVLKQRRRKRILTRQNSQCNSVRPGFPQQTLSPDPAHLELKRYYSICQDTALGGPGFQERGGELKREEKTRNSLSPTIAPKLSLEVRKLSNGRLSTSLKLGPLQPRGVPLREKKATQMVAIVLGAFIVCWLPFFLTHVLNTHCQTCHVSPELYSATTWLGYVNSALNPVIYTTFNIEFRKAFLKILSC
Chain of D(2) dopamine receptor (P14416 whole entry): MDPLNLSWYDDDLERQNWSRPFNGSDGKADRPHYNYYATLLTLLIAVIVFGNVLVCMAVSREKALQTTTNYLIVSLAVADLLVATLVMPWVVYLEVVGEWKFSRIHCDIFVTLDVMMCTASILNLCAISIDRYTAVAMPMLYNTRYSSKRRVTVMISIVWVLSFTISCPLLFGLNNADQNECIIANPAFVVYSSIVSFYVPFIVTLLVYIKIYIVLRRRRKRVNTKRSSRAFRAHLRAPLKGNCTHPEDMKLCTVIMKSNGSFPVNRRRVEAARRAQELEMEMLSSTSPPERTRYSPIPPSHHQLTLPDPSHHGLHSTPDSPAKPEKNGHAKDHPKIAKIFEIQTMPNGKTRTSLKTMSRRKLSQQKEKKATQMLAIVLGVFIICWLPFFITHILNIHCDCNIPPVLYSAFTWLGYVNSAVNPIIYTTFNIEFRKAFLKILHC
T1 sequence (P28223 whole entry): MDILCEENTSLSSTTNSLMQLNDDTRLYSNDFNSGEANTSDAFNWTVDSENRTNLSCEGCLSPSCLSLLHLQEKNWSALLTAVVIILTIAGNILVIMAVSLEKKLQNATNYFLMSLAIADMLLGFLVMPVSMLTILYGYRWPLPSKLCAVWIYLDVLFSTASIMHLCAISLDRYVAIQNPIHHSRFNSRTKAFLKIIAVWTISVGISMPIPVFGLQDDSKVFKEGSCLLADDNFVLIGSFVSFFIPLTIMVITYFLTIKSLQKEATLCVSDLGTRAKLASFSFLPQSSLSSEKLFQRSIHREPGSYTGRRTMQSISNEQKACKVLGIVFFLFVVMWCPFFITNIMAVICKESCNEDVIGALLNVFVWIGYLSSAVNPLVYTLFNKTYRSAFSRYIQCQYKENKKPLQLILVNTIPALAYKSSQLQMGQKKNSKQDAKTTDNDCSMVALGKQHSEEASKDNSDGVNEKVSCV

| Compound | Ki [2] | Ki [3] | Ki [4] | Ki [5] | inhibition [8] | inhibition [9] | Ratio Ki [1] | inhibition [6] | Activity [7] |
| --- | --- | --- | --- | --- | --- | --- | --- | --- | --- |
| O=C(N[C@H]1CC[C@H](CCN2CCN(c3nsc4ccccc34)CC2)CC1)c1ccc[nH]1 |  |  |  |  |  |  | 0.68 |  |  |
| O=C(NCc1ccccc1)N[C@H]1CC[C@H](CCN2CCN(c3nsc4ccccc34)CC2)CC1 | 1.4 nM | 0.18 nM | 0.91 nM | 5.3 nM |  |  | 7.78 |  |  |
| CCOC(=O)N[C@H]1CC[C@@H](CCN2CCN(c3nsc4ccccc34)CC2)CC1 | 4 nM | 2 nM | 0.18 nM | 0.57 nM |  |  | 2 |  |  |
| O=C(NC[C@H]1CC[C@H](CN2CCN(c3nsc4ccccc34)CC2)CC1)c1ccco1 | 8.9 nM | 1 nM | 16 nM | 5.3 nM |  |  | 8.9 |  |  |
| O=C(Nc1cccnc1)N[C@H]1CC[C@H](CCN2CCN(c3nsc4ccccc34)CC2)CC1 | 0.51 nM | 0.055 nM | 0.14 nM | 12 nM |  |  | 9.27 |  |  |
| O=C(N[C@H]1CC[C@H](CCN2CCN(c3nsc4ccccc34)CC2)CC1)c1cccs1 | 0.19 nM | 0.056 nM | 0.15 nM | 1.1 nM |  |  | 3.4 |  |  |
| CS(=O)(=O)N[C@H]1CC[C@H](CCN2CCN(c3nsc4ccccc34)CC2)CC1 | 8.9 nM | 0.095 nM | 0.28 nM | 1.3 nM |  |  | 93.7 |  |  |
| CC(=O)N[C@H]1CC[C@H](CCN2CCN(c3nsc4ccccc34)CC2)CC1 | 25 nM | 0.16 nM | 5.8 nM | 0.69 nM |  |  | 156 |  |  |
| O=C(N[C@H]1CC[C@H](CCN2CCN(c3nsc4ccccc34)CC2)CC1)N1CCOCC1 | 2.2 nM | 1.6 nM | 3.2 nM | 15 nM |  |  | 1.38 |  |  |
| O=C(N[C@H]1CC[C@H](CCN2CCN(c3nsc4ccccc34)CC2)CC1)c1cccnc1 | 0.85 nM | 0.09 nM | 0.29 nM | 2.1 nM |  |  | 9.44 |  |  |
| CN([C@H]1CC[C@H](CCN2CCN(c3nsc4ccccc34)CC2)CC1)S(=O)(=O)c1cccs1 | 0.3 nM | 0.046 nM | 1.2 nM | 2.9 nM |  |  | 6.52 |  |  |
| Cc1nc2n(c(=O)c1CCN1CCC(c3noc4cc(F)ccc34)CC1)CCCC2 [RISPERIDONE] |  |  |  |  |  |  |  |  | Non-Toxic |
| CCN(C)C(=O)N[C@H]1CC[C@H](CCN2CCN(c3nsc4ccccc34)CC2)CC1 | 0.51 nM | 0.78 nM | 0.5 nM | 1.4 nM |  |  | 0.65 |  |  |
| O=C(N[C@H]1CC[C@@H](CCN2CCN(c3nsc4ccccc34)CC2)CC1)c1ccco1 | 6.3 nM | 2.3 nM | 0.19 nM | 2.2 nM |  |  | 2.74 |  |  |
| CC(C)N(C(=O)N[C@H]1CC[C@H](CCN2CCN(c3nsc4ccccc34)CC2)CC1)C(C)C | 0.72 nM | 1.4 nM | 0.38 nM | 2.3 nM |  |  | 0.51 |  |  |

Continued, in another order:

| Ki [2] | Ki [3] | Ki [4] | Ki [5] | inhibition [8] | inhibition [9] | Compound | Ratio Ki [1] | inhibition [6] | Activity [7] |
| --- | --- | --- | --- | --- | --- | --- | --- | --- | --- |
| 9.6 nM | 0.31 nM | 0.24 nM | 3 nM |  |  | COCC(=O)N[C@H]1CC[C@H](CCN2CCN(c3nsc4ccccc34)CC2)CC1 | 31 |  |  |
| 1.7 nM | 0.27 nM | 0.63 nM | 1.1 nM |  |  | O=C(N[C@H]1CC[C@H](CCN2CCN(c3nsc4ccccc34)CC2)CC1)C(F)(F)F | 6.3 |  |  |
| 0.35 nM | 0.058 nM | 8.1 nM | 11 nM |  |  | O=S(=O)(N[C@H]1CC[C@H](CCN2CCN(c3nsc4ccccc34)CC2)CC1)c1cccnc1 | 6.03 |  |  |
| 14 nM | 1.1 nM | 4.3 nM | 33 nM |  |  | Nc1ccc2c(N3CCN(CC[C@H]4CC[C@H](NC(=O)c5ccco5)CC4)CC3)nsc2c1 | 12.7 |  |  |
| 4.6 nM | 9.6 nM | 0.21 nM | 7.2 nM |  |  | N[C@H]1CC[C@H](CCN2CCN(c3nsc4ccccc34)CC2)CC1 | 0.48 |  |  |
| 0.63 nM | 0.043 nM | 0.21 nM | 1.4 nM |  |  | O=C(Nc1ccccc1)N[C@H]1CC[C@H](CCN2CCN(c3nsc4ccccc34)CC2)CC1 | 14.7 | Active |  |
| 0.33 nM | 0.047 nM | 0.24 nM | 1.7 nM |  |  | O=C(N[C@H]1CC[C@H](CCN2CCN(c3nsc4ccccc34)CC2)CC1)c1ccccc1 | 7.02 |  |  |
|  |  |  | 1.1 nM |  |  | O=S(=O)(N[C@H]1CC[C@H](CCN2CCN(c3nsc4ccccc34)CC2)CC1)c1cccs1 |  | Active |  |
| 0.94 nM | 0.19 nM | 0.36 nM | 5.6 nM |  |  | O=C(N[C@H]1CC[C@H](CCN2CCN(c3nsc4ccccc34)CC2)CC1)C1CCCCC1 | 4.95 |  |  |
| 1.9 nM | 0.22 nM | 0.34 nM | 1.1 nM |  |  | CCCS(=O)(=O)N[C@H]1CC[C@H](CCN2CCN(c3nsc4ccccc34)CC2)CC1 | 8.64 |  |  |
| 0.53 nM | 0.4 nM | 0.6 nM | 1.2 nM |  |  | CN(C)C(=O)N[C@H]1CC[C@H](CCN2CCN(c3nsc4ccccc34)CC2)CC1 | 1.33 |  |  |
| 26 nM | 0.24 nM | 1.8 nM | 39 nM |  |  | O=C(N[C@H]1CC[C@H](CCN2CCN(c3nsc4cc([N+](=O)[O-])ccc34)CC2)CC1)c1ccco1 | 108 |  |  |
| 2.8 nM | 0.14 nM | 0.87 nM | 2.1 nM |  |  | CCCC(=O)N[C@H]1CC[C@H](CCN2CCN(c3nsc4ccccc34)CC2)CC1 | 20 |  |  |
| 10 nM | 8.7 nM | 3.3 nM | 1.3 nM |  |  | CCOC(=O)N1CCC(CCN2CCN(c3nsc4ccccc34)CC2)CC1 | 1.15 |  |  |
| 15 nM | 7.3 nM | 2.2 nM | 0.72 nM |  |  | O=C(c1ccco1)N1CCC(CCN2CCN(c3nsc4ccccc34)CC2)CC1 | 2.2 |  |  |
| 18 nM | 0.052 nM | 1.1 nM | 1.5 nM |  |  | CCC(=O)N[C@H]1CC[C@H](CCN2CCN(c3nsc4ccccc34)CC2)CC1 | 346 |  |  |
| 0.85 nM | 0.21 nM | 0.35 nM | 0.92 nM |  |  | O=C(N[C@H]1CC[C@H](CCN2CCN(c3nsc4ccccc34)CC2)CC1)C1CC1 | 4.05 |  |  |
|  |  |  |  | 108% | 100% | CSc1ccc2c(c1)C(N1CCN(C)CC1)Cc1ccccc1S2 (centres undefined) |  |  |  |
| 0.42 nM | 0.062 nM | 0.26 nM | 3.9 nM |  |  | Cc1ccc(S(=O)(=O)N[C@H]2CC[C@H](CCN3CCN(c4nsc5ccccc45)CC3)CC2)cc1 | 6.77 |  |  |
|  | 1.2 nM |  | 5.2 nM |  |  | CN(C(=O)N[C@H]1CC[C@H](CCN2CCN(c3nsc4ccccc34)CC2)CC1)c1ccccc1 |  |  |  |
